Measurements: ChEMBL document CHEMBL3286368, “Delayed and Prolonged Histone Hyperacetylation with a Selective HDAC1/HDAC2 Inhibitor” (ACS Med Chem Lett, 2014)

How the values were obtained:
Mus musculus [1] = assay: Inhibition of HDAC in CD1 nu/nu mouse tumor xenografted with human HCT116 cells assessed as plasma drug level causing increase in H2BK5 acetylation at 200 mg/kg, po qd after 48 hrs by ELISA; type: functional, HCT-116
Mus musculus [2] = assay: Dose normalized AUC in CD-1 mouse at 10 mg/kg, po; type: ADME, organism-based; set-up: dose 10 mg/kg, route oral; settings: in vivo
[3] = Half life in beagle dog at 0.5 mg/kg, iv; type: ADME, organism-based, Canis lupus familiaris; set-up: dose 0.5 mg/kg, route intravenous; settings: in vivo
In short: (§1)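 Intravenous dosing at 5 (mouse), 2 (rat), 0.5 (dog) and 0.5 (monkey) mg/kg. Plasma clearance, steady-state volume of distribution and half-life derived from the plasma profile.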

[4] = Plasma protein binding in beagle dog at 2 uM; type: ADME, cell-free, Canis lupus familiaris; settings: read-out: PPB (converted)
In short: (§2)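 Plasma protein binding measured in mouse, rat, dog and monkey plasma at 2 μM compound.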

Mus musculus [5] = assay: Inhibition of HDAC in CD1 nu/nu mouse tumor xenografted with human HCT116 cells assessed as plasma drug level causing increase in H2BK5 acetylation at 200 mg/kg, po qd after 8 hrs by ELISA; type: functional, HCT-116
in vivo [6] = settings: CD1 nu/nu, mouse, po, 525 mg/kg
[7] = AUC (0 to 24 hrs) in CD1 nu/nu mouse xenografted with human HCT116 cells at 150 mg/kg, po qd for 3 weeks; type: ADME, organism-based, HCT-116; set-up: time < 24 hr, dose 150 mg/kg, route oral; settings: in vivo
In short: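 HCT116 cells (5 × 10^6/mouse) injected sc into right flank of CD1 nu/nu mice; at ~325 mm3 tumors, randomized into groups of 12. Oral dosing 21 days, once daily or biweekly, in 40% v/v PEG-400 and 25% w/v HPβCD at 20 μL/g. […] Tumor size by caliper.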

[8] = Plasma clearance in beagle dog at 0.5 mg/kg, iv; type: ADME, organism-based, Canis lupus familiaris; set-up: dose 0.5 mg/kg, route intravenous; in short: as §1
Mus musculus [9] = assay: Inhibition of HDAC in CD1 nu/nu mouse tumor xenografted with human HCT116 cells assessed as plasma drug level causing increase in H2BK5 acetylation at 67 mg/kg, po tid after 1 hr by ELISA; type: functional, HCT-116
in vivo [10] = settings: CD1 nu/nu, mouse, po, 875 mg/kg
Mus musculus [11] = assay: Inhibition of HDAC in CD1 nu/nu mouse tumor xenografted with human HCT116 cells assessed as plasma drug level causing increase in H2BK5 acetylation at 67 mg/kg, po tid after 48 hrs by ELISA; type: functional, HCT-116
[12] = Plasma clearance in CD-1 mouse at 5 mg/kg, iv; type: ADME, organism-based; set-up: dose 5 mg/kg, route intravenous; in short: as §1
[13] = Plasma protein binding in rhesus monkey at 2 uM; type: ADME, cell-free, Macaca mulatta; settings: read-out: PPB (converted); in short: as §2
Mus musculus [14] = assay: Inhibition of HDAC in CD1 nu/nu mouse tumor xenografted with human HCT116 cells assessed as plasma drug level causing increase in H2BK5 acetylation at 200 mg/kg, po qd after 72 hrs by ELISA; type: functional, HCT-116
Mus musculus [15] = assay: Inhibition of HDAC in CD1 nu/nu mouse tumor xenografted with human HCT116 cells assessed as plasma drug level causing increase in H2BK5 acetylation at 67 mg/kg, po tid after 24 hrs by ELISA; type: functional, HCT-116
Mus musculus [16] = assay: Inhibition of HDAC in CD1 nu/nu mouse tumor xenografted with human HCT116 cells assessed as plasma drug level causing increase in H2BK5 acetylation at 200 mg/kg, po qd after 4 hrs by ELISA; type: functional, HCT-116
[17] = Cmax in CD1 nu/nu mouse xenografted with human HCT116 cells at 350 mg/kg, po administered biweekly for 3 weeks; type: ADME, organism-based, HCT-116; set-up: dose 350 mg/kg, route oral; settings: in vivo
In short: (§3)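 HCT116 cells (5 × 10^6 per mouse) injected subcutaneously into the right flank of CD1 nu/nu mice. Once tumors reached ~325 mm3, mice were randomized into groups of 12 and dosed orally for 21 days, once daily (qd) or biweekly (biw). Vehicle was 40% v/v PEG-400 plus 25% w/v HPβCD at 20 μL/g.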

[18] = Half life in Sprague-Dawley rat at 2 mg/kg, iv; type: ADME, organism-based; set-up: dose 2 mg/kg, route intravenous; settings: in vivo; in short: as §1
[19] = Drug metabolism in rat hepatocytes; type: ADME, cell-based, Hepatocyte
[20] = Cmax in CD1 nu/nu mouse xenografted with human HCT116 cells at 150 mg/kg, po qd for 3 weeks; type: ADME, organism-based, HCT-116; set-up: dose 150 mg/kg, route oral; settings: in vivo; in short: as §3
[21] = Cmax in CD1 nu/nu mouse xenografted with human HCT116 cells at 200 mg/kg, po qd for 3 weeks; type: ADME, organism-based, HCT-116; set-up: dose 200 mg/kg, route oral; settings: in vivo; in short: as §3
Mus musculus [22] = assay: Inhibition of HDAC in CD1 nu/nu mouse tumor xenografted with human HCT116 cells assessed as plasma drug level causing increase in H2BK5 acetylation at 100 mg/kg, po bid after 1 hr by ELISA; type: functional, HCT-116
Mus musculus [23] = assay: Unbound Cmin in 3 week po dosed CD1 nu/nu mouse xenografted with human HCT116 cells after 24 hrs; type: ADME, organism-based, HCT-116; settings: in vivo
[24] = Cmax in CD1 nu/nu mouse xenografted with human HCT116 cells at 525 mg/kg, po administered biweekly for 3 weeks; type: ADME, organism-based, HCT-116; set-up: dose 525 mg/kg, route oral; settings: in vivo; in short: as §3
[25] = Plasma protein binding in Sprague-Dawley rat at 2 uM; type: ADME, cell-free; settings: read-out: PPB (converted); in short: as §2
Mus musculus [26] = assay: Inhibition of HDAC in CD1 nu/nu mouse tumor xenografted with human HCT116 cells assessed as plasma drug level causing increase in H2BK5 acetylation at 67 mg/kg, po tid after 4 hrs by ELISA; type: functional, HCT-116
Mus musculus [27] = assay: Inhibition of HDAC in CD1 nu/nu mouse tumor xenografted with human HCT116 cells assessed as plasma drug level causing increase in H2BK5 acetylation at 100 mg/kg, po bid after 72 hrs by ELISA; type: functional, HCT-116
[28] = Oral bioavailability in rhesus monkey at 1 mg/kg; type: ADME, organism-based, Macaca mulatta; settings: in vivo
Mus musculus [29] = assay: Inhibition of HDAC in CD1 nu/nu mouse tumor xenografted with human HCT116 cells assessed as plasma drug level causing increase in H2BK5 acetylation at 67 mg/kg, po tid after 72 hrs by ELISA; type: functional, HCT-116
[30] = Drug metabolism in human hepatocytes assessed as oxidation of piperidine ring; type: ADME, cell-based, Hepatocyte
in vivo [31] = settings: CD1 nu/nu, mouse, po, 200 mg/kg
[32] = Oral bioavailability in CD-1 mouse at 10 mg/kg; type: ADME, organism-based; settings: in vivo

AUC/dose (Mus musculus [2]): 1.1 µM·kg·h/mg
half-life [3]: 1.4 h
fraction unbound at 2 µM [4]: 0.024
concentration at 24 h (in vivo [6]): 9.4 µM
AUC at 24 h [7]: 208 µM·h
clearance [8]: 22 mL/min/kg
concentration at 24 h (in vivo [10]): 19.3 µM
clearance [12]: 27 mL/min/kg
fraction unbound at 2 µM [13]: 0.016
Cmax [17]: 32.8 µM
half-life [18]: 4.2 h
Drug metabolism [19]: metabolite_notdetected
Cmax [20]: 16.6 µM
Cmax [21]: 40.4 µM
fCmin (Mus musculus [23]): 48 nM
Cmax [24]: 56.8 µM
fraction unbound at 2 µM [25]: 0.002
bioavailability [28]: 100%
Drug metabolism [30]: metabolite_notdetected
concentration at 24 h (in vivo [31]): 5 µM
bioavailability [32]: 82%
SMILES: Nc1ccc(-c2cccs2)cc1NC(=O)c1ccc(N2CCC3(CC2)CNC(=O)O3)nc1
INH (Mus musculus [1]): 0.2 µM
INH (Mus musculus [5]): 9.5 µM
INH (Mus musculus [9]): 14.9 µM
INH (Mus musculus [11]): 0.1 µM
INH (Mus musculus [14]): 0.3 µM
INH (Mus musculus [15]): 1.5 µM
INH (Mus musculus [16]): 17.2 µM
INH (Mus musculus [22]): 14.3 µM
INH (Mus musculus [26]): 13.8 µM
INH (Mus musculus [27]): 0.2 µM
INH (Mus musculus [29]): 0.3 µM
